In assay [1] the target is Delta-type opioid receptor (Rattus norvegicus, UniProt P33533). The assay can be described thus: Binding affinity against opioid receptor delta in rats by displacing [3H]DPDPE.
The next assay has as its target Mu-type opioid receptor (Rattus norvegicus, UniProt P33535). Kind of assay: Binding affinity against opioid receptor mu in rats by displacing [3H]-DAGO.
The species named for another assay is Mus musculus. The assay can be described thus: Concentration required to inhibit electrically induced twitch by 50% in mouse vas deferens(MVD). The format is functional. The procedure, abridged: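 Mouse vas deferens field-stimulated at 0.1 Hz, 1 ms, 40 V; twitch recorded with an isometric transducer. Peptide doses added to the aerated bath, with three to four washes at 10-min intervals between doses. IC50 from log-dose curves, normalized against a dermorphin or morphine standard run on each tissue.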

The species entered for another assay is Cavia porcellus. The assay can be described thus: Concentration required to inhibit electrically induced twitch by 50% in guinea pig ileum(GPI). The class given is functional.

Each structure is given as a SMILES string.

Chain of Delta-type opioid receptor (P33533 whole entry): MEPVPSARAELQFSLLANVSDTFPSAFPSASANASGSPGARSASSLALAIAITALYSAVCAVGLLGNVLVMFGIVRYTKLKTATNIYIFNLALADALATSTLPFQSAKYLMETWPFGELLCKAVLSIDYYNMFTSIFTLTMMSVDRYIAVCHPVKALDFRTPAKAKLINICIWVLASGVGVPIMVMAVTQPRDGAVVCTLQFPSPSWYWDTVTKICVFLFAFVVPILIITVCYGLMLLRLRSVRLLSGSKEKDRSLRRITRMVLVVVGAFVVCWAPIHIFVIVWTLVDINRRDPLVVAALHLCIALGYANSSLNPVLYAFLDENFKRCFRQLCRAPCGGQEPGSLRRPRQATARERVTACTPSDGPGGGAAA
Chain of Mu-type opioid receptor (P33535 whole entry): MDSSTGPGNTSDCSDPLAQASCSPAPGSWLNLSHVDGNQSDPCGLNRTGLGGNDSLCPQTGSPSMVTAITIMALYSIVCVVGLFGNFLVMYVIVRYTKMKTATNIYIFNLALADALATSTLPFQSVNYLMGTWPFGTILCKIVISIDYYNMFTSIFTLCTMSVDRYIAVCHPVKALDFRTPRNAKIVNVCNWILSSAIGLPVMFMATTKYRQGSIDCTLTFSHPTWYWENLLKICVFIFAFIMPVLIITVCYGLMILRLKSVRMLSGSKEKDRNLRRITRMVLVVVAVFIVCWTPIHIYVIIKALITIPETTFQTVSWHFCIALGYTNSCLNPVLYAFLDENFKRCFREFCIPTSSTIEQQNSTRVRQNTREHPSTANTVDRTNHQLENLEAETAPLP

As for `CC(C)[C@H](NC(=O)[C@H](CC(=O)O)NC(=O)[C@H](Cc1ccc(N)cc1)NC(=O)[C@@H](C)NC(=O)[C@@H](N)Cc1ccc(O)cc1)C(=O)N[C@H](C(=O)NCC(N)=O)C(C)C`, the Ki in assay [1] is 33.9 nM; at Mu-type opioid receptor, 506 nM. The IC50 in the assay filed under Mus musculus is 1100 nM; in the assay listed under Cavia porcellus, greater than 10000 nM.
For `CC(C)[C@H](NC(=O)[C@H](CC(=O)O)NC(=O)[C@H](Cc1ccc([N+](=O)[O-])cc1)NC(=O)[C@@H](C)NC(=O)[C@@H](N)Cc1ccc(O)cc1)C(=O)N[C@H](C(=O)NCC(N)=O)C(C)C`, in that order: 71.8 nM, 2390 nM, 1200 nM and greater than 10000 nM.
The corresponding values for `CC(C)[C@H](NC(=O)[C@H](CC(=O)O)NC(=O)[C@H](Cc1ccc(Br)cc1)NC(=O)[C@@H](C)NC(=O)[C@@H](N)Cc1ccc(O)cc1)C(=O)N[C@H](C(=O)NCC(N)=O)C(C)C` are 2.39 nM, 4790 nM, 1.1 nM and 7000 nM.
For `CC(C)[C@H](NC(=O)[C@H](CC(=O)O)NC(=O)[C@H](Cc1ccccc1)NC(=O)[C@@H](C)NC(=O)[C@@H](N)Cc1ccc(O)cc1)C(=O)N[C@H](C(=O)NCC(N)=O)C(C)C` [DELTORPHIN C], in that order: 0.24 nM, 272 nM, 0.14 nM and 420 nM.
Turning to `CC(C)[C@H](NC(=O)[C@H](CCC(=O)O)NC(=O)[C@H](Cc1ccc([N+](=O)[O-])cc1)NC(=O)[C@@H](C)NC(=O)[C@@H](N)Cc1ccc(O)cc1)C(=O)N[C@H](C(=O)NCC(N)=O)C(C)C`, the figures for the Ki (in assay [1]; at Mu-type opioid receptor) were 101 nM and 1430 nM, respectively. The IC50 in the assay listed under Mus musculus was 430 nM; in the assay filed under Cavia porcellus, greater than 10000 nM.
The corresponding values for `CC(C)[C@H](NC(=O)[C@H](CCC(=O)O)NC(=O)[C@H](Cc1ccc(N)cc1)NC(=O)[C@@H](C)NC(=O)[C@@H](N)Cc1ccc(O)cc1)C(=O)N[C@H](C(=O)NCC(N)=O)C(C)C` are 48.1 nM, 2460 nM, 300 nM and greater than 10000 nM.
For `CC(C)[C@H](NC(=O)[C@H](CC(=O)O)NC(=O)[C@H](Cc1ccc(F)cc1)NC(=O)[C@@H](C)NC(=O)[C@@H](N)Cc1ccc(O)cc1)C(=O)N[C@H](C(=O)NCC(N)=O)C(C)C`, in that order: 0.51 nM, 554 nM, 3.5 nM and 1100 nM.
For `CC(C)[C@H](NC(=O)[C@H](CC(=O)O)NC(=O)[C@H](Cc1ccc(I)cc1)NC(=O)[C@@H](C)NC(=O)[C@@H](N)Cc1ccc(O)cc1)C(=O)N[C@H](C(=O)NCC(N)=O)C(C)C`, in that order: 1.62 nM, 1410 nM, 17 nM and greater than 10000 nM.
In assay [1], `CC(C)[C@H](NC(=O)[C@H](CCC(=O)O)NC(=O)[C@H](Cc1ccccc1)NC(=O)[C@H](C)NC(=O)[C@@H](N)Cc1ccc(O)cc1)C(=O)N[C@H](C(=O)NCC(=O)O)C(C)C` [DELTORPHINE II] had a Ki of 0.12 nM. The IC50 in the assay filed under Mus musculus was 0.75 nM; in the assay filed under Cavia porcellus it was 5200 nM.
Regarding `CC(C)[C@H](NC(=O)[C@H](CC(=O)O)NC(=O)[C@H](Cc1ccc(Cl)cc1)NC(=O)[C@@H](C)NC(=O)[C@@H](N)Cc1ccc(O)cc1)C(=O)N[C@H](C(=O)NCC(N)=O)C(C)C`, the Ki in assay [1] was 1.58 nM; on Mu-type opioid receptor, 287 nM. Also, the results for the IC50 in the assay filed under Mus musculus and in the assay filed under Cavia porcellus were 0.16 nM and 1800 nM, respectively.

Usually Ki stands for a dissociation constant, usually derived from enzyme kinetics or from competition with a known ligand. The low end stands for tighter binding, the high end for weaker binding. In general, IC50 refers to the concentration needed to halve the response being measured.

These data come from ChEMBL document CHEMBL1126113, “Para-substituted Phe3 deltorphin analogues: enhanced selectivity of halogenated derivatives for delta opioid receptor sites” (J Med Chem, 1992).
